Assay results: ChEMBL document CHEMBL4811303, “Synthesis and evaluation of trypanocidal activity of derivatives of naturally occurring 2,5-diphenyloxazoles” (Bioorg Med Chem, 2021)

Key:
[1] = system: Trypanosoma brucei brucei; test: Trypanocidal activity against Trypanosoma brucei brucei assessed as reduction in intracellular ATP production incubated for 72 hrs by CellTiter-Glo luminescent cell viability assay; assay type: functional, organism-based
Summary of the method: (§1)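 Bloodstream trypanosomes in 96-well culture were exposed to compound in 5-fold serial dilutions from 25 µg/mL to 1.6 ng/mL for 72 h. Seeding and temperature: T. b. brucei, T. b. gambiense and T. b. rhodesiense at 5×10^3 cells/mL and 37 °C; T. evansi at 1×10^4 cells/mL and 37 °C; T. congolense at 2×10^5 cells/mL and 33 °C. Viability was read as intracellular ATP by CellTiter-Glo luminescence. Three replicates; IC50 calculated.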

[2] = system: Trypanosoma brucei gambiense; test: Trypanocidal activity against Trypanosoma brucei gambiense assessed as reduction in intracellular ATP production incubated for 72 hrs by CellTiter-Glo luminescent cell viability assay; assay type: functional, organism-based; summary of the method: as §1
[3] = system: Trypanosoma brucei rhodesiense; test: Trypanocidal activity against Trypanosoma brucei rhodesiense assessed as reduction in intracellular ATP production incubated for 72 hrs by CellTiter-Glo luminescent cell viability assay; assay type: functional, organism-based; summary of the method: as §1
Trypanosoma congolense = test: Trypanocidal activity against Trypanosoma congolense assessed as reduction in intracellular ATP production incubated for 72 hrs by CellTiter-Glo luminescent cell viability assay; assay type: functional, organism-based; summary of the method: as §1
Trypanosoma evansi = test: Trypanocidal activity against Trypanosoma evansi assessed as reduction in intracellular ATP production incubated for 72 hrs by CellTiter-Glo luminescent cell viability assay; assay type: functional, organism-based; summary of the method: as §1
[4] = Selectivity ratio of IC50 for trypanocidal activity against Trypanosoma congolense to trypanocidal activity against Trypanosoma evansi; assay type: functional
MDBK cells (Bos taurus) = test: Cytotoxicity against bovine MDBK cells assessed as reduction in cell viability incubated for 72 hrs by CCK8 assay
[5] = Selectivity index, ratio of IC50 for cytotoxicity against bovine MDBK cells to IC50 for Trypanocidal activity against Trypanosoma evansi
[6] = Selectivity index, ratio of IC50 for cytotoxicity against bovine MDBK cells to IC50 for Trypanocidal activity against Trypanosoma congolense
[7] = Selectivity index, ratio of IC50 for cytotoxicity against bovine MDBK cells to IC50 for Trypanocidal activity against Trypanosoma brucei brucei; conditions: cattle
[8] = Selectivity index, ratio of IC50 for cytotoxicity against bovine MDBK cells to IC50 for Trypanocidal activity against Trypanosoma brucei gambiense; conditions: cattle
[9] = Selectivity index, ratio of IC50 for cytotoxicity against bovine MDBK cells to IC50 for Trypanocidal activity against Trypanosoma brucei rhodesiense

Structure (SMILES)	IC50 [1] [µM]	IC50 [2] [µM]	IC50 [3] [µM]	IC50 (Trypanosoma congolense) [µM]	IC50 (Trypanosoma evansi) [µM]	Ratio IC50 [4]	IC50 (MDBK cells (Bos taurus)) [µM]	selectivity ratio [5]	selectivity ratio [6]	selectivity ratio [7]	selectivity ratio [8]	selectivity ratio [9]
Oc1ccccc1-c1coc(-c2cccc(O)c2O)n1	1.3	1.6	1.5	0.85	0.42	2	9.7	23	11	7.5	6.1	6.4
COc1cccc(-c2ncc(-c3c(OC)cccc3OC)o2)c1OC	31.6	25.8	32.2	7.7	26.6	–	91.6	3.4	12	2.9	3.5	2.8
COc1cccc(-c2ncc(-c3ccccc3OC)o2)c1	> 88.9	> 88.9	> 88.9	6.7	> 88.9	–	161	< 1.8	24	< 1.8	< 1.8	< 1.8
COc1ccccc1-c1nnc(-c2cccc(OC)c2OC)o1	13.3	13.3	13.4	2.7	7.5	–	32.3	4.3	12	2.4	2.4	2.4
COc1ccccc1-c1cnc(-c2cccc(OC)c2OC)s1	32	31.4	29.6	5.7	30.9	–	114	3.7	20	3.6	3.6	3.9
COc1ccc(-c2cnc(-c3cccc(OC)c3OC)o2)c(OC)c1	35.4	31.2	28.7	1.5	28.2	–	> 293	> 10	> 190	> 8.3	> 9.4	> 10
COc1ccccc1-c1cnc(-c2c(OC)cccc2OC)o1	19.7	24.6	18.4	5.3	21.7	–	37.6	1.7	7.1	1.9	1.5	2
COc1cccc(-c2ncc(-c3ccccc3N(C)C)o2)c1OC	20.4	35.2	23.3	4.6	24.7	–	> 308	> 12	> 66	> 15	> 8.8	> 13
CC(=O)Oc1ccc(OC(C)=O)c(-c2cnc(-c3cc(OC(C)=O)ccc3OC(C)=O)o2)c1	35.2	49.8	47.4	16.8	44.7	–	30	0.67	1.8	0.85	0.6	0.63
CC(=O)Oc1ccccc1-c1cnc(-c2cccc(OC(C)=O)c2OC(C)=O)o1	4.6	6.5	2.5	0.8	5.6	–	5.3	0.96	6.6	1.2	0.82	2.1
CC(=O)Oc1ccc(OC(C)=O)c(-c2cnc(-c3ccccc3)o2)c1	16.6	41.9	64.4	3.9	18.9	–	9.6	0.51	2.4	0.58	0.23	0.15
COc1cccc(-c2ncc(-c3ccc(OC)c(OC)c3OC)o2)c1OC	64.9	63.4	65	23.6	59.8	–	99.1	1.7	4.2	1.5	1.6	1.5
COc1cccc(-c2ncc(-c3ccccc3C)o2)c1OC	39.1	40	40	3	36	–	56.9	1.6	19	1.5	1.4	1.4
COc1cccc(-c2cnc(-c3ccc(OC)c(OC)c3OC)o2)c1OC	64.1	63.1	64.5	51.3	19.9	–	> 269	> 14	> 5.3	> 4.2	> 4.3	> 4.2
COc1cccc(-c2cnc(-c3cccc(OC)c3OC)o2)c1OC	70	69.2	70.2	26.4	65.5	–	90.8	1.4	3.4	1.3	1.3	1.3
Oc1ccc(O)c(-c2cnc(-c3ccccc3)o2)c1	20.6	17.8	18.1	4.7	12.2	–	7.5	0.61	1.6	0.36	0.42	0.42
Oc1ccc(O)c(-c2cnc(-c3cc(O)ccc3O)o2)c1	54.7	78.3	72.1	8.6	44.4	–	22.7	0.51	2.6	0.41	0.29	0.31
COc1cccc(-c2cnc(-c3cccc(OC)c3)o2)c1	62.2	66.9	66.5	21.4	53.9	–	> 355	> 6.6	> 17	> 5.7	> 5.3	> 5.3
COc1cccc(-c2ncc(-c3ccc4ccccc4c3)o2)c1OC	71.5	51.7	71.7	45.8	71.2	–	42.7	0.6	0.93	0.6	0.83	0.6
Oc1ccc(O)c(-c2ncc(-c3ccccc3O)o2)c1	25.9	80.9	84.2	9.5	22.2	–	77.4	3.5	8.2	3	0.96	0.92
COc1cccc(-c2ncc(-c3ccccc3)o2)c1OC	86.6	84.7	84.1	4	59.3	–	40.6	0.68	10	0.47	0.48	0.48
